Blank lines part the entries; values can stand above or below the compound they belong to. Calls of active or inactive are those of the source. The rule behind the calls is not given here.
Legend:
[1] = molecular target: T1, von Hippel-Lindau disease tumor suppressor/Baculoviral IAP repeat-containing protein 2 (Homo sapiens) (UniProt Q13490+P40337); assay: PROTAC activity at VHL/IAP in human HG-3 cells harboring wild type VHL assessed as induction of cIAP1 degradation at 1 uM incubated for 16 hrs by western blot analysis; type: cell-based
How it was run: (§1)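 HG3 cells expressing Cas9 (lentiviral, blasticidin-selected) transduced with sgRNA against VHL or control luciferase (≥95% tomato-positive by FACS at 48 h); treated 1 μM for 16 h; lysed, SDS-PAGE, PVDF immunoblot with ECL detection, bands quantified by densitometry.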

[2] = molecular target: T2, von Hippel-Lindau disease tumor suppressor/E3 ubiquitin-protein ligase XIAP (Homo sapiens) (UniProt P98170+P40337); assay: PROTAC activity at VHL/IAP in human HG-3 cells harboring wild type VHL assessed as induction of XIAP degradation at 1 uM incubated for 16 hrs by western blot analysis; type: cell-based; how it was run: as §1
[3] = molecular target: Baculoviral IAP repeat-containing protein 2 (Homo sapiens) (UniProt Q13490); assay: Induction of cIAP1 degradation in human VHL knock-out HG-3 cells at 1 uM incubated for 16 hrs by western blot analysis; type: cell-based; how it was run: as §1
RPMI-8226 = assay: Cytotoxicity against human RPMI-8226 cells assessed as reduction in cell viability measured after 96 hrs in presence of TNF-alpha by CellTiter-Glo luminescent assay; type: functional, cell-based; details: RPMI-8226, 96 h
How it was run: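 Cells kept in RPMI-1640 with 10% FBS, 1% penicillin/streptomycin and 1% L-glutamine at 37 °C, 5% CO2. Seeded with compounds and incubated 96 h at 37 °C with TNF-α at 1 ng/mL. Viability read by CellTiter-Glo luminescence and normalized to DMSO-treated control. Mean ± SD of biological triplicates.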

[4] = molecular target: Protein cereblon/Baculoviral IAP repeat-containing protein 2 (Homo sapiens) (UniProt Q13490+Q96SW2); assay: PROTAC activity at CRBN/IAP in human MM1.S cells assessed as induction of cIAP1 degradation by measuring remaining protein level at 0.1 uM incubated for 16 hrs by western blot analysis; type: cell-based
How it was run: (§2)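 MM.1S cells treated 16 h at the stated concentration. Lysed, run on SDS-PAGE and transferred to PVDF. Probed with primary antibodies overnight at 4 °C, then HRP secondaries, with ECL detection. Band densitometry normalized to loading control and to DMSO-treated cells. Averages of at least three independent experiments.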

[5] = molecular target: Protein cereblon-IAP (Homo sapiens) (UniProt P98170+Q13489+Q13490+Q96SW2); assay: PROTAC activity at CRBN/IAP in human MM1.S cells assessed as induction of CRBN degradation by measuring remaining protein level at 0.1 uM incubated for 16 hrs by western blot analysis; type: cell-based; how it was run: as §2
[6] = molecular target: T3, Protein cereblon/E3 ubiquitin-protein ligase XIAP (Homo sapiens) (UniProt P98170+Q96SW2); assay: PROTAC activity at CRBN/IAP in human MM1.S cells assessed as induction of XIAP degradation by measuring remaining protein level at 0.1 uM incubated for 16 hrs by western blot analysis; type: cell-based; how it was run: as §2
[7] = molecular target: Protein cereblon/Baculoviral IAP repeat-containing protein 3 (Homo sapiens) (UniProt Q13489+Q96SW2); assay: PROTAC activity at CRBN/IAP in human MM1.S cells assessed as induction of cIAP2 degradation by measuring remaining protein level at 0.1 uM incubated for 16 hrs by western blot analysis; type: cell-based; how it was run: as §2
[8] = molecular target: T4, von Hippel-Lindau disease tumor suppressor/IAP (Homo sapiens) (UniProt P98170+Q13489+Q13490+P40337); assay: PROTAC activity at VHL/IAP in human MM1.S cells assessed as induction of VHL30 degradation at 1 uM incubated for 16 hrs by western blot analysis; type: cell-based; how it was run: as §2
[9] = molecular target: Protein cereblon/Zinc finger protein Aiolos (Homo sapiens) (UniProt Q96SW2+Q9UKT9); assay: PROTAC activity at CRBN/IKZF3 in human MM1.S cells assessed as induction of IKZF3 degradation at 1 uM incubated for 16 hrs by western blot analysis; type: cell-based; how it was run: as §2
[10] = molecular target: T2, von Hippel-Lindau disease tumor suppressor/E3 ubiquitin-protein ligase XIAP (Homo sapiens); assay: PROTAC activity at VHL/IAP in human MM1.S cells assessed as induction of XIAP degradation at 0.1 to 1 uM incubated for 16 hrs by western blot analysis; type: cell-based; details: dose 0.1-1 µM; how it was run: as §2
[11] = molecular target: T1, von Hippel-Lindau disease tumor suppressor/Baculoviral IAP repeat-containing protein 2 (Homo sapiens); assay: PROTAC activity at VHL/IAP in human MM1.S cells assessed as induction of cIAP1 degradation at 0.1 to 1 uM incubated for 16 hrs by western blot analysis; type: cell-based; details: dose 0.1-1 µM
How it was run: (§3)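 MM.1S cells (RPMI-1640, 10% FBS, 1% pen/strep, 1% L-glutamine, 37 °C, 5% CO2) exposed to compound or DMSO for 16 h. Lysed in IP lysis buffer, SDS-PAGE, PVDF transfer, primary antibody overnight at 4 °C, HRP secondary, ECL detection. Bands quantified densitometrically, normalized to loading control and DMSO, reported as remaining protein; at least three independent experiments.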

[12] = molecular target: T4, von Hippel-Lindau disease tumor suppressor/IAP (Homo sapiens); assay: PROTAC activity at VHL/IAP in human MM1.S cells assessed as induction of VHL30 degradation by measuring remaining protein level at 0.1 uM incubated for 16 hrs by western blot analysis; type: cell-based; how it was run: as §2
[13] = molecular target: T5, von Hippel-Lindau disease tumor suppressor/Baculoviral IAP repeat-containing protein 3 (Homo sapiens) (UniProt Q13489+P40337); assay: PROTAC activity at VHL/IAP in human MM1.S cells assessed as induction of cIAP2 degradation at 0.1 to 1 uM incubated for 16 hrs by western blot analysis; type: cell-based; details: dose 0.1-1 µM; how it was run: as §3
[14] = molecular target: T3, Protein cereblon/E3 ubiquitin-protein ligase XIAP (Homo sapiens); assay: PROTAC activity at CRBN/IAP in human MM1.S cells assessed as induction of XIAP degradation at 1 uM incubated for 16 hrs by western blot analysis; type: cell-based; how it was run: as §2
[15] = molecular target: Baculoviral IAP repeat-containing protein 2 (Homo sapiens) (UniProt Q13490); assay: Induction of cIAP1 degradation in human MM1.S cells assessed as remaining protein level at 0.1 uM incubated for 16 hrs by western blot analysis; type: cell-based
How it was run: (§4)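 Lysed, run on SDS-PAGE and transferred to PVDF. Probed with primary antibodies overnight at 4 °C, then HRP secondaries, with ECL detection. Band densitometry normalized to loading control and to DMSO-treated cells. Averages of at least three independent experiments.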

[16] = molecular target: Baculoviral IAP repeat-containing protein 3 (Homo sapiens) (UniProt Q13489); assay: Induction of cIAP2 degradation in human MM1.S cells assessed as remaining protein level at 0.1 uM incubated for 16 hrs by western blot analysis; type: cell-based; how it was run: as §4
[17] = molecular target: Baculoviral IAP repeat-containing protein 2 (Homo sapiens) (UniProt Q13490); assay: Induction of cIAP1 degradation in human MM1.S cells at 1 uM incubated for 16 hrs by western blot analysis; type: cell-based; how it was run: as §2
[18] = molecular target: von Hippel-Lindau disease tumor suppressor (Homo sapiens) (UniProt P40337); assay: Induction of VHL30 degradation in human MM1.S cells assessed as remaining protein level at 0.1 uM incubated for 16 hrs by western blot analysis; type: cell-based; how it was run: as §2
[19] = molecular target: T2, von Hippel-Lindau disease tumor suppressor/E3 ubiquitin-protein ligase XIAP (Homo sapiens); assay: PROTAC activity at VHL/IAP in human MM1.S cells assessed as induction of XIAP degradation at 1 uM incubated for 16 hrs by western blot analysis; type: cell-based; how it was run: as §3
[20] = molecular target: T1, von Hippel-Lindau disease tumor suppressor/Baculoviral IAP repeat-containing protein 2 (Homo sapiens); assay: PROTAC activity at VHL/IAP in human MM1.S cells assessed as induction of cIAP1 degradation at 10 nM incubated for 16 hrs by western blot analysis; type: cell-based; how it was run: as §3
[21] = molecular target: T5, von Hippel-Lindau disease tumor suppressor/Baculoviral IAP repeat-containing protein 3 (Homo sapiens); assay: PROTAC activity at VHL/IAP in human MM1.S cells assessed as induction of cIAP2 degradation at 1 uM incubated for 16 hrs by western blot analysis; type: cell-based; how it was run: as §3
[22] = molecular target: T5, von Hippel-Lindau disease tumor suppressor/Baculoviral IAP repeat-containing protein 3 (Homo sapiens); assay: PROTAC activity at VHL/IAP in human MM1.S cells assessed as induction of cIAP2 degradation at 10 nM incubated for 16 hrs by western blot analysis; type: cell-based; how it was run: as §3
[23] = molecular target: T1, von Hippel-Lindau disease tumor suppressor/Baculoviral IAP repeat-containing protein 2 (Homo sapiens); assay: PROTAC activity at VHL/IAP in human MM1.S cells assessed as induction of cIAP1 degradation at 1 uM incubated for 16 hrs by western blot analysis; type: cell-based; how it was run: as §3
[24] = molecular target: T2, von Hippel-Lindau disease tumor suppressor/E3 ubiquitin-protein ligase XIAP (Homo sapiens); assay: PROTAC activity at VHL/IAP in human MM1.S cells assessed as induction of XIAP degradation at 10 nM incubated for 16 hrs by western blot analysis; type: cell-based; how it was run: as §3

T5 sequence (P40337 whole entry, looked up): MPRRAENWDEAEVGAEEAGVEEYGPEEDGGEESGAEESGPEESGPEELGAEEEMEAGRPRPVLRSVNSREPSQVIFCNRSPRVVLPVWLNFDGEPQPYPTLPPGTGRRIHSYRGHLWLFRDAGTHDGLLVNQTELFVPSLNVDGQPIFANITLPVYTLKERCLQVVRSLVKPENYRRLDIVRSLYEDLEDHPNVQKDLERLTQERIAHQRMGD
T5 sequence (Q13489 whole entry, looked up): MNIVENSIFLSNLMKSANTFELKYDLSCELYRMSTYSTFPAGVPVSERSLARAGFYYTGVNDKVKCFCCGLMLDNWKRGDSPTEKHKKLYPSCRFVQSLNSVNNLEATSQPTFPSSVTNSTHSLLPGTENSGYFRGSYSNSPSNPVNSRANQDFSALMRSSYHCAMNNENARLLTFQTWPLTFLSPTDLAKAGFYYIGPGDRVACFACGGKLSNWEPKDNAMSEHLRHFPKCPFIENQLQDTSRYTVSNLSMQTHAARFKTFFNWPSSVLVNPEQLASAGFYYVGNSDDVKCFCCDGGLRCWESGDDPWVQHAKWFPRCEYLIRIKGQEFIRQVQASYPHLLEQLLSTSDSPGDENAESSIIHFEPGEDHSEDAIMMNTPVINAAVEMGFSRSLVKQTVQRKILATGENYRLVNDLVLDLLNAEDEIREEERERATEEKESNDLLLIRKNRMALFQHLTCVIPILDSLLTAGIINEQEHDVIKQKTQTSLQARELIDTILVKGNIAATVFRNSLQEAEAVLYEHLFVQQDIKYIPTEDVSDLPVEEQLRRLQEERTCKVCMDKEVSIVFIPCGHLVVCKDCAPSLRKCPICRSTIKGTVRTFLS
T2 sequence (P40337 whole entry, looked up): as the sequence (P40337 whole entry, looked up) above
T2 sequence (P98170 whole entry, looked up): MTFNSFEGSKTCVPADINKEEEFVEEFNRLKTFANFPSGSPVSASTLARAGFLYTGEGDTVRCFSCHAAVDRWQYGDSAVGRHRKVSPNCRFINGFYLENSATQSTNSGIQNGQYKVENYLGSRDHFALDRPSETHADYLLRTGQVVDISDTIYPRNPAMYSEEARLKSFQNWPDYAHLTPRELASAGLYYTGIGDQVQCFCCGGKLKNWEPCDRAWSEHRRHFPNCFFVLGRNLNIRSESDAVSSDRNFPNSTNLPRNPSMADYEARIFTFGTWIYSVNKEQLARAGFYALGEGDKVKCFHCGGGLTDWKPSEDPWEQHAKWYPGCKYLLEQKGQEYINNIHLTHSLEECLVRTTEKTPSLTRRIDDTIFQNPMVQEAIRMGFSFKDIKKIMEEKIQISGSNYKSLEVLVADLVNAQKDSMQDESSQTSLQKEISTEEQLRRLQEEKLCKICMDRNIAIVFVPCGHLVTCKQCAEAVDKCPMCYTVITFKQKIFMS
T1 sequence (P40337 whole entry, looked up): as the sequence (P40337 whole entry, looked up) above
T1 sequence (Q13490 whole entry, looked up): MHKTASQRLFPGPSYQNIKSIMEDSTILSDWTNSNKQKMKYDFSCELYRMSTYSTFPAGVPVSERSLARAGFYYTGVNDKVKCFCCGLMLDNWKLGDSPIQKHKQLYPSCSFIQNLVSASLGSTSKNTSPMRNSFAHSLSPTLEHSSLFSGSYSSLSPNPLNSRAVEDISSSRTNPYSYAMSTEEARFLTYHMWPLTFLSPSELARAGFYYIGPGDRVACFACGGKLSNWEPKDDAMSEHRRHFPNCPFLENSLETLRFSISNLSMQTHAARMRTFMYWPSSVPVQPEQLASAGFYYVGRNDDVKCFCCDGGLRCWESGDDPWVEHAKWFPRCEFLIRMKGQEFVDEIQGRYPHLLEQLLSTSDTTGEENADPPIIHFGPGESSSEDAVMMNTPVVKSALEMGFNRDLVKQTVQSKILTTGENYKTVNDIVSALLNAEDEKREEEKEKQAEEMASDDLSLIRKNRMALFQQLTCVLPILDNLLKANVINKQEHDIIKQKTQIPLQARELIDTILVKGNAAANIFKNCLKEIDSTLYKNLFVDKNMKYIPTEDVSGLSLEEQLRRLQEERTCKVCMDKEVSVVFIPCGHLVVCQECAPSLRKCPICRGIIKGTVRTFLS
Chain of Baculoviral IAP repeat-containing protein 2 (Homo sapiens) (Q13490 whole entry): as the sequence (Q13490 whole entry, looked up) above
T3 sequence (P98170 whole entry, looked up): as the sequence (P98170 whole entry, looked up) above
T3 sequence (Q96SW2 whole entry, looked up): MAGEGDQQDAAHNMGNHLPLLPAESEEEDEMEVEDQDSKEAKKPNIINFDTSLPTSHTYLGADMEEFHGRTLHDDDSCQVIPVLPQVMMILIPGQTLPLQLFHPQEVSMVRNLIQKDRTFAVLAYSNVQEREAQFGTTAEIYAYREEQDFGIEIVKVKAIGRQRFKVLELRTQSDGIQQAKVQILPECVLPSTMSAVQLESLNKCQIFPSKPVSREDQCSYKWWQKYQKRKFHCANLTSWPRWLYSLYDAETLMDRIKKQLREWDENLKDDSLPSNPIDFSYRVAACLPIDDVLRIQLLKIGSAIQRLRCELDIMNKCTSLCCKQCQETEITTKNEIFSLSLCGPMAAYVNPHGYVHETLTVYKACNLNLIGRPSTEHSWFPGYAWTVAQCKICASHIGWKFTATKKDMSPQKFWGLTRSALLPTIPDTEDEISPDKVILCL
Chain of Protein cereblon/Zinc finger protein Aiolos (Homo sapiens) (Q96SW2 whole entry, looked up): as above
Chain of Protein cereblon/Zinc finger protein Aiolos (Homo sapiens) (Q9UKT9 whole entry, looked up): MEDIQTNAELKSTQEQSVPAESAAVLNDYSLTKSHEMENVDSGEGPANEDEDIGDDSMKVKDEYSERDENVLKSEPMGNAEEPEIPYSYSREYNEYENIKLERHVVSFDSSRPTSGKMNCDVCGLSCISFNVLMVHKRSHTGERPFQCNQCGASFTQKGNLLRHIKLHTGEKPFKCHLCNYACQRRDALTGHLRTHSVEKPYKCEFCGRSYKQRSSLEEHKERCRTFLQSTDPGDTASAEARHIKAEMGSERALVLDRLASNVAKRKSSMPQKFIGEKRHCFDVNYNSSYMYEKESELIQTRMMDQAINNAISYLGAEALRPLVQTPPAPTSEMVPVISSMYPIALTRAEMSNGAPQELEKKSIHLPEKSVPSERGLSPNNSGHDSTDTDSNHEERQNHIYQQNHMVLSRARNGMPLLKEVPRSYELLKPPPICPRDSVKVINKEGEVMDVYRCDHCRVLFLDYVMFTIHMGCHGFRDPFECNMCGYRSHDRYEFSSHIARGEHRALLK
T4 sequence (P40337 whole entry, looked up): as the sequence (P40337 whole entry, looked up) above
T4 sequence (P98170 whole entry, looked up): as the sequence (P98170 whole entry, looked up) above
T4 sequence (Q13489 whole entry, looked up): as the sequence (Q13489 whole entry, looked up) above
T4 sequence (Q13490 whole entry, looked up): as the sequence (Q13490 whole entry, looked up) above
Chain of Baculoviral IAP repeat-containing protein 3 (Homo sapiens) (Q13489 whole entry): as the sequence (Q13489 whole entry, looked up) above
Chain of Protein cereblon/Baculoviral IAP repeat-containing protein 3 (Homo sapiens) (Q13489 whole entry, looked up): as above
Chain of Protein cereblon/Baculoviral IAP repeat-containing protein 3 (Homo sapiens) (Q96SW2 whole entry, looked up): as the sequence (Q96SW2 whole entry, looked up) above
Chain of Protein cereblon-IAP (Homo sapiens) (P98170 whole entry, looked up): as the sequence (P98170 whole entry, looked up) above
Chain of Protein cereblon-IAP (Homo sapiens) (Q13489 whole entry, looked up): as the sequence (Q13489 whole entry, looked up) above
Chain of Protein cereblon-IAP (Homo sapiens) (Q13490 whole entry, looked up): as the sequence (Q13490 whole entry, looked up) above
Chain of Protein cereblon-IAP (Homo sapiens) (Q96SW2 whole entry, looked up): as the sequence (Q96SW2 whole entry, looked up) above
Chain of von Hippel-Lindau disease tumor suppressor (Homo sapiens) (P40337 whole entry, looked up): as the sequence (P40337 whole entry, looked up) above
Chain of Protein cereblon/Baculoviral IAP repeat-containing protein 2 (Homo sapiens) (Q13490 whole entry, looked up): as the sequence (Q13490 whole entry, looked up) above
Chain of Protein cereblon/Baculoviral IAP repeat-containing protein 2 (Homo sapiens) (Q96SW2 whole entry, looked up): as the sequence (Q96SW2 whole entry, looked up) above

Compound: CN[C@@H](C)C(=O)N[C@H](C(=O)N1C[C@@H](Oc2cccc(OCCCCCCCC(=O)N[C@H](C(=O)N3C[C@H](O)C[C@H]3C(=O)NCc3ccc(-c4scnc4C)cc3)C(C)(C)C)c2)C[C@H]1C(=O)N[C@@H]1CCCc2ccccc21)C1CCCCC1
Activity [1]: Active
Activity [2]: Active
Activity [3]: Active

Compound: CN[C@@H](C)C(=O)N[C@H](C(=O)N1C[C@@H](Oc2cccc(OCCCCC(=O)N[C@H](C(=O)N3C[C@@H](O)C[C@H]3C(=O)NCc3ccc(-c4scnc4C)cc3)C(C)(C)C)c2)C[C@H]1C(=O)N[C@@H]1CCCc2ccccc21)C1CCCCC1
IC50 (RPMI-8226): > 5 µM

Compound: CN[C@@H](C)C(=O)N[C@H](C(=O)N1CC(Oc2cccc(OCCCCCCOCCCCCCOCC(=O)N[C@H](C(=O)N3C[C@H](O)C[C@H]3C(=O)NCc3ccc(-c4scnc4C)cc3)C(C)(C)C)c2)C[C@H]1C(=O)N[C@@H]1CCCc2ccccc21)C1CCCCC1 (single isomer, unassigned)
Activity [1]: Active
Activity [2]: Active
Activity [3]: Active

Compound: CN[C@@H](C)C(=O)N[C@H](C(=O)N1C[C@@H](Oc2cccc(OCCOCCOCC(=O)N[C@H](C(=O)N3C[C@H](O)C[C@H]3C(=O)NCc3ccc(-c4scnc4C)cc3)C(C)(C)C)c2)C[C@H]1C(=O)N[C@@H]1CCCc2ccccc21)C1CCCCC1
Activity [1]: Active
Activity [2]: Active
Activity [3]: Active

Compound: CN[C@@H](C)C(=O)N[C@H](C(=O)N1C[C@@H](Oc2ccccc2)C[C@H]1C(=O)N[C@@H]1CCCc2ccccc21)C1CCCCC1
Activity [15]: 7%
Activity [16]: 47%
Activity [17]: Active
Activity [18]: 72%

Next, values leading:

Activity [4]: 5%
Activity [5]: 90%
Activity [6]: 4%
Activity [7]: 14%
Compound: CN[C@@H](C)C(=O)N[C@H](C(=O)N1C[C@@H](Oc2cccc(OCCCCCCCCNc3cccc4c3C(=O)N(C3CCC(=O)NC3=O)C4=O)c2)C[C@H]1C(=O)N[C@@H]1CCCc2ccccc21)C1CCCCC1 (some centres not stated)

Activity [8]: Active
Compound: CN[C@@H](C)C(=O)N[C@H](C(=O)N1C[C@@H](Oc2cccc(OCCCCOCCCC(=O)N[C@H](C(=O)N3C[C@H](O)C[C@H]3C(=O)NCc3ccc(-c4scnc4C)cc3)C(C)(C)C)c2)C[C@H]1C(=O)N[C@@H]1CCCc2ccccc21)C1CCCCC1

Activity [9]: Active
Compound: CN[C@@H](C)C(=O)N[C@H](C(=O)N1C[C@@H](Oc2cccc(OCCCCOCCCCNc3cccc4c3C(=O)N(C3CCC(=O)NC3=O)C4=O)c2)C[C@H]1C(=O)N[C@@H]1CCCc2ccccc21)C1CCCCC1 (some centres not stated)

Activity [10]: Active
Activity [11]: Active
Activity [12]: 38%
Activity [13]: Active
Compound: CN[C@@H](C)C(=O)N[C@H](C(=O)N1C[C@@H](Oc2cccc(OCCCCC(=O)N[C@H](C(=O)N3C[C@H](O)C[C@H]3C(=O)NCc3ccc(-c4scnc4C)cc3)C(C)(C)C)c2)C[C@H]1C(=O)N[C@@H]1CCCc2ccccc21)C1CCCCC1

Activity [9]: Active
Compound: CN[C@@H](C)C(=O)N[C@H](C(=O)N1C[C@@H](Oc2cccc(OCCCCCOCCCCCOCCCCCCNc3cccc4c3C(=O)N(C3CCC(=O)NC3=O)C4=O)c2)C[C@H]1C(=O)N[C@@H]1CCCc2ccccc21)C1CCCCC1 (some centres not stated)

Activity [14]: inactive
Compound: CN[C@@H](C)C(=O)N[C@H](C(=O)N1C[C@@H](Oc2cccc(OCCOCCCCCCOCCCCCCNc3cccc4c3C(=O)N(C3CCC(=O)N(C)C3=O)C4=O)c2)C[C@H]1C(=O)N[C@@H]1CCCc2ccccc21)C1CCCCC1 (some centres not stated)

Activity [19]: Active
Activity [20]: inactive
Activity [21]: Active
Activity [22]: inactive
Activity [23]: Active
Activity [24]: inactive
Compound: CN[C@@H](C)C(=O)N[C@H](C(=O)N1C[C@@H](Oc2cccc(OCCCCCCOCCCCCCOCCCCCCOc3cc(-c4scnc4C)ccc3CNC(=O)[C@@H]3C[C@@H](O)CN3C(=O)[C@H](C(C)C)N3Cc4ccccc4C3=O)c2)C[C@H]1C(=O)N[C@@H]1CCCc2ccccc21)C1CCCCC1

From ChEMBL document CHEMBL5338733, “Heterobifunctional Ligase Recruiters Enable pan-Degradation of Inhibitor of Apoptosis Proteins” (J Med Chem, 2023)
